Converted amounts (≈) assume the structure as drawn. Where only a bound is given, the exact number is not on record here.

For experiment [1], the system named is Pseudomonas aeruginosa. Put plainly: In vitro antibacterial activity against gram negative P. aeruginosa DPHP 5263. The class given is functional. A digest of the protocol: (§1)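 Agar dilution MIC determination following the National Committee for Clinical Laboratory Standards recommendations.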
The test system of experiment [2] is Staphylococcus aureus. Put plainly: In vivo efficacy against Staphylococcus aureus NCTC 10649M in mouse. The format is functional. Particulars: Staphylococcus aureus; read-out: ED50. A digest of the protocol: (§2)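 Mouse protection model: mice infected intravenously with 100-fold LD50 of the organism. Compound given by subcutaneous injection or oral gavage at 1 and 5 h after infection, over a dose range. Deaths tracked for 7 days post-inoculation. ED50 is the dose giving 50% survival of treated mice over the trial.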

Experiment [3] relates to Staphylococcus aureus. Put plainly: In vitro antibacterial activity against gram-positive Staphylococcus aureus NCTC 10649M. The format is functional. The method in brief:
as §1

The subject of experiment [4] is Escherichia coli. Description: In vitro antibacterial activity against gram negative Escherichia coli KNK 437. The class given is functional. The method in brief: as §1
The test system of experiment [5] is Escherichia coli. Description: In vivo efficacy against Escherichia coli JUHL in mouse protection test after subcutaneous administration. As to conditions: Escherichia coli, sc; read-out: ED50. The format is functional. The method in brief: as §2
Experiment [6] deals with Pseudomonas aeruginosa. Put plainly: Not Plasmodium species. The format is functional.
For experiment [7], the system named is Burkholderia cepacia. Description: In vitro antibacterial activity against gram negative Pseudomonas cepacia 2961. The format is functional. A digest of the protocol:
as §1

In experiment [8] the test system is Enterococcus faecium. Description: In vitro antibacterial activity against gram-positive Enterococcus faecium ATCC 8043. The class given is functional. The method in brief:
as §1

The test system of experiment [9] is Streptococcus pyogenes. Put plainly: In vitro antibacterial activity against gram positive Streptococcus pyogenes 930. The class given is functional. A digest of the protocol: as §1
The test system of experiment [10] is Staphylococcus aureus. Description: In vitro antibacterial activity against gram-positive Staphylococcus aureus 1775. The class given is functional. The method in brief:
as §1

Experiment [11] has as its system Staphylococcus aureus. Put plainly: In vivo efficacy against Staphylococcus aureus NCTC 10649M in mouse protection test after p.o. administration. The format is functional. Particulars: Staphylococcus aureus, po; read-out: ED50. The method in brief: as §2
The test system of experiment [12] is Pseudomonas aeruginosa. Put plainly: In vivo efficacy against Pseudomonas aeruginosa 5007 in mouse protection test after subcutaneous administration. The format is functional. As to conditions: Pseudomonas aeruginosa, sc; read-out: ED50. A digest of the protocol: as §2
The subject of experiment [13] is Pseudomonas aeruginosa. Put plainly: In vitro antibacterial activity against Gram-negative Pseudomonas aeruginosa 5007. The class given is functional. A digest of the protocol: as §1
The test system of experiment [14] is Mus musculus. Description: IIn vivo efficacy against Escherichia coli JUHL in mouse protection test after administration by oral gavage. The format is functional. The method in brief:
as §2

In experiment [15] the test system is Mus musculus. Put plainly: In vivo efficacy against Pseudomonas aeruginosa 5007 in mouse protection test after administration by oral gavage. The format is functional. The method in brief:
as §2

Experiment [16] relates to Streptococcus pneumoniae. Description: In vivo efficacy against Streptococcus pneumoniae ATCC 6303 in mouse protection test after s.c. administration. The class given is functional. Particulars: Streptococcus pneumoniae, sc; read-out: ED50. The method in brief: as §2
The subject of experiment [17] is Mus musculus. Description: In vivo efficacy against Pseudomonas aeruginosa 5007 in mouse protection test […]. The class given is functional. A digest of the protocol:
as §2

The test system of experiment [18] is Escherichia coli. Description: In vivo efficacy against Escherichia coli JUHL in mouse protection test after p.o. administration. Particulars: Escherichia coli, po; read-out: ED50. The format is functional. The method in brief: as §2
The test system of experiment [19] is Mus musculus. Put plainly: In vivo efficacy against Streptococcus pneumoniae ATCC 6303 in mouse protection test after administration by oral gavage. The format is functional. A digest of the protocol: as §2
For experiment [20], the system named is Mus musculus. Put plainly: In vivo efficacy against Staphylococcus aureus NCTC 10649M in mouse protection test.
The subject of experiment [21] is Pseudomonas aeruginosa. Put plainly: In vivo efficacy against Pseudomonas aeruginosa 5007 in mouse protection test after administration by oral gavage. The format is functional. Particulars: Pseudomonas aeruginosa, po; read-out: ED50. The method in brief: as §2
For experiment [22], the system named is Escherichia coli. Put plainly: In vitro antibacterial activity against Escherichia coli KNK 437 a ciprofloxacin less sensitive strain. The format is functional. A digest of the protocol:
as §1

Where [23] appears, read: Pseudomonas aeruginosa, DPHP 5263, read-out: MIC.
Where [24] appears, read: Staphylococcus aureus, NCTC 10649, read-out: MIC.
Setting [25] is: Escherichia coli, read-out: MIC.
Setting [26] is: Burkholderia cepacia, read-out: MIC.
Where [27] appears, read: Enterococcus faecium, ATCC 8043, read-out: MIC.
[28] abbreviates: Streptococcus pyogenes, read-out: MIC.
Where [29] appears, read: Staphylococcus aureus, read-out: MIC.
[30] abbreviates: Pseudomonas aeruginosa, read-out: MIC.

As a reminder, the MIC is the smallest concentration in the dilution series that meets the test's criterion for growth inhibition. For orientation: ED50 means the dose at which the effect has come halfway, by size or by number of responders. With `Cc1c(N2CCCC2)c(F)cn2c(=O)c(C(=O)O)cc(C3CC3)c12`, the MIC in experiment [1] (setting [23]) is over 100 µg/mL; in experiment [3] (setting [24]), 0.02 µg/mL (≈ 0.0605 µM); in [4] (setting [25]), 0.39 µg/mL (≈ 1.18 µM); in experiment [6], 0.78 µg/mL (≈ 2.36 µM); in experiment [7] (setting [26]), 0.78 µg/mL (≈ 2.36 µM); in experiment [8] (setting [27]), 0.2 µg/mL (≈ 0.605 µM). Besides, the MIC was found to be 0.2 µg/mL (≈ 0.605 µM) in experiment [9] (setting [28]) and 0.78 µg/mL (≈ 2.36 µM) in [10] (setting [29]). The figures for the ED50 in [2] and in [5] were over 12 mg/kg and over 50 mg/kg, respectively.

In the case of `Cc1c(N2C[C@H]3NCCO[C@@H]3C2)c(F)cn2c(=O)c(C(=O)O)cc(C3CC3)c12`, the MIC in experiment [1] (setting [23]) turned out to be 25 µg/mL (≈ 64.5 µM); in [3] (setting [24]), 0.05 µg/mL (≈ 0.129 µM); in experiment [4] (setting [25]), 0.78 µg/mL (≈ 2.01 µM); in experiment [7] (setting [26]), 3.1 µg/mL (≈ 8 µM); in experiment [13] (setting [30]) it was 1.56 µg/mL (≈ 4.03 µM); in experiment [8] (setting [27]), 0.2 µg/mL (≈ 0.516 µM). Moreover, the MIC in experiment [9] (setting [28]) was 0.2 µg/mL (≈ 0.516 µM); in [10] (setting [29]), 0.78 µg/mL (≈ 2.01 µM). Further, the ED50 in experiment [2] was 6 mg/kg; in experiment [11], 11.5 mg/kg; in [12], over 32 mg/kg; in experiment [5] it was over 5 mg/kg; in experiment [14], over 20 mg/kg; in experiment [15], over 50 mg/kg.

On to `Cc1c(N2CC[C@H](NC3CC3)C2)c(F)cn2c(=O)c(C(=O)O)cc(C3CC3)c12`, for which the MIC in [1] (setting [23]) worked out at 12.5 µg/mL (≈ 32.4 µM); in [3] (setting [24]) it was 0.02 µg/mL (≈ 0.0519 µM); in [4] (setting [25]), 0.2 µg/mL (≈ 0.519 µM); in experiment [7] (setting [26]), 0.39 µg/mL (≈ 1.01 µM); in experiment [13] (setting [30]), 0.39 µg/mL (≈ 1.01 µM); in [8] (setting [27]), 0.2 µg/mL (≈ 0.519 µM). The values for the MIC in [9] (setting [28]) and in experiment [10] (setting [29]) were 0.05 µg/mL (≈ 0.13 µM) and 0.39 µg/mL (≈ 1.01 µM), respectively. In addition, the ED50 in [16] is over 8 mg/kg; in experiment [2], 3.6 mg/kg; in experiment [11] it was 25 mg/kg; in [12], over 32 mg/kg; in [17] it was over 50 mg/kg; in experiment [5] it was 5 mg/kg. Further, the figures for the ED50 in experiment [18] and in experiment [19] were 16.5 mg/kg and 23.1 mg/kg, respectively.

For the compound `Cc1c(N2CC[C@@H]3[C@H](N)[C@@H]3C2)c(F)cn2c(=O)c(C(=O)O)cc(C3CC3)c12`, the MIC in experiment [1] (setting [23]) is 6.2 µg/mL (≈ 16.7 µM); in [3] (setting [24]) it was 0.02 µg/mL (≈ 0.0538 µM); in experiment [4] (setting [25]), 0.2 µg/mL (≈ 0.538 µM); in [7] (setting [26]), 3.1 µg/mL (≈ 8.35 µM); in experiment [13] (setting [30]) it was 0.39 µg/mL (≈ 1.05 µM); in experiment [8] (setting [27]), 0.05 µg/mL (≈ 0.135 µM). For the same compound, the MIC was determined as 0.05 µg/mL (≈ 0.135 µM) in [9] (setting [28]) and 1.56 µg/mL (≈ 4.2 µM) in experiment [10] (setting [29]). In addition, the ED50 in experiment [11] stood at 4.1 mg/kg; in experiment [5] it was 0.9 mg/kg; in [18] it was 5 mg/kg; in [20], 1.2 mg/kg.

For `Cc1c(N2CCC2)c(F)cn2c(=O)c(C(=O)O)cc(C3CC3)c12`, the minimal inhibitory concentration (MIC) in [1] (setting [23]) was over 10 µg/mL; in experiment [3] (setting [24]) it was 0.2 µg/mL (≈ 0.632 µM); in experiment [4] (setting [25]), 3.1 µg/mL (≈ 9.8 µM); in experiment [6] it was 3.1 µg/mL (≈ 9.8 µM); in experiment [7] (setting [26]), 3.1 µg/mL (≈ 9.8 µM); in [8] (setting [27]), 0.78 µg/mL (≈ 2.47 µM). Moreover, the MIC amounted to 0.78 µg/mL (≈ 2.47 µM) in experiment [9] (setting [28]) and 3.1 µg/mL (≈ 9.8 µM) in [10] (setting [29]).

For `Cc1c(N2C[C@@H](N)[C@H](C3CC3)C2)c(F)cn2c(=O)c(C(=O)O)cc(C3CC3)c12` (stereo in doubt), the minimum inhibitory concentration (MIC) was determined as 3.1 µg/mL (≈ 8.04 µM) in [1]; 0.05 µg/mL (≈ 0.13 µM) in experiment [3]; 0.2 µg/mL (≈ 0.519 µM) in [4]; 1.56 µg/mL (≈ 4.05 µM) in experiment [7]; 0.39 µg/mL (≈ 1.01 µM) in experiment [13]; 0.1 µg/mL (≈ 0.259 µM) in experiment [8]. For the same compound, the figures for the MIC in experiment [9] and in [10] were 0.05 µg/mL (≈ 0.13 µM) and 0.78 µg/mL (≈ 2.02 µM), respectively. Also, the ED50 in experiment [16] is 8 mg/kg; in experiment [11], 10.9 mg/kg; in experiment [12] it was over 32 mg/kg; in [5], 3.4 mg/kg; in experiment [18], 10 mg/kg; in experiment [19] it was 25 mg/kg. In addition, the ED50 in experiment [20] was 1.5 mg/kg; in experiment [21], over 50 mg/kg.

For the compound `Cc1c(N2CC[C@H](N)C2)c(F)cn2c(=O)c(C(=O)O)cc(C3CC3)c12` (stereo in doubt; -(S)-3i) [ABT-719], the MIC in experiment [1] amounted to 0.39 µg/mL (≈ 1.13 µM); in experiment [3], 0.01 µg/mL (≈ 0.029 µM); in experiment [7], 0.39 µg/mL (≈ 1.13 µM); in [13] it was 0.05 µg/mL (≈ 0.145 µM); in experiment [22], 0.02 µg/mL (≈ 0.0579 µM); in [8], 0.02 µg/mL (≈ 0.0579 µM). The MIC in experiment [9] amounted to 0.02 µg/mL (≈ 0.0579 µM); in [10], 0.78 µg/mL (≈ 2.26 µM).

Source of the values: ChEMBL document CHEMBL1132437, “Synthesis and antimicrobial activity of 4H-4-oxoquinolizine derivatives: consequences of structural modification at the C-8 position” (1999).
